From the EternaBench riboswitch data

System: MS2 coat protein
Experiment: apparent Kd, MS2 coat protein; higher = weaker binding; RNA-MaP array; FMN 200 µM where present
Summary of the method: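 Green signal from SNAP-549-labelled MS2 coat protein was normalised to red-channel RNA signal and to the median Fmax of control clusters. The protein was titrated from 0.7 or 1.5 nM, doubling to 3 µM, without and then with constant ligand, over designs transcribed by stalled E. coli RNA polymerase on Illumina sequencing-chip clusters, in 100 mM Tris-HCl pH 7.5, 80 mM KCl, 4 mM MgCl2, BSA, DTT, yeast tRNA and Tween-20. The apparent Kd is the median of filtered per-cluster binding-curve fits.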

[1] = designed as: OFF switch for flavin mononucleotide, no ligand
[2] = ligand present: flavin mononucleotide, designed as: OFF switch for flavin mononucleotide
[3] = designed as: ON switch for flavin mononucleotide, no ligand
[4] = ligand present: flavin mononucleotide, designed as: ON switch for flavin mononucleotide

Row | Sequence | apparent Kd [1] | apparent Kd [2] | apparent Kd [3] | apparent Kd [4]
1 | AGAUUGCAUGAGGAUAUCGUAUUAGAUAUAAUGCGAGAAGGCAUGACAUGAGGAUCACCCAUGUAGUGUGGGUU | 55.9 nM | 40.2 nM | – | –
2 | UGUUACUAGUAAGGAUAUACUUGCGACUAGCUUGUAGAAGGUACAGUCUUUUGUAUAACAUGUUUACAUGAGGAUCACCCAUGU | – | – | 9.05 nM | 8.38 nM
3 | GGUGUGAGGCAGGAUAUGCUAUAUGUUAGUAAUGCAGAAGGGUCUACAUGAGGAUCACCCAUGUGUGCGGUUGA | 90.5 nM | 394 nM | – | –
4 | UAUAAUCGAGGAUAUACAUGAGGAUCACCCAUGUGUUGCCGCGUGAUGUGUUUGUCAGGUAGAAGGCGAUUAUA | 200 nM | 43.8 nM | – | –
5 | UACAUGAGGAUCACCCAUGUUUUGUCGUGUAUGGUAUUUAUCUAGGAUAUCAUUUUAUUUAGUUAUGAGAAGGAGAAUAUUAAU | 28.9 nM | 34.4 nM | – | –
6 | UUUUAACAUGAGGAUCACCCAUGUGAGGAUAUCGAAAUUUAUAUUUAUAUUAAUAUAUCGAGAAGGCACAUUUU | 99 nM | 144 nM | – | –
7 | AUUAUAAAGGUAGGAUAUAGUAUUAUAAUUAAAUUAGAAGGAUCUCACAUGAGGAUCACCCAUGUAAGAGGAUCACCCAUGUAU | 9.64 nM | 9.62 nM | – | –
8 | AAAAAGCGAGGAUAUACAUGAGGAUCACCCAUGUCAAAAAAAUAGAAAAAAAUAAAAAGUAGAAGGCGCAAAAA | 58.8 nM | 58.4 nM | – | –
9 | ACUAGAUGAGGAUAUGCAUAUUUUCGUGUUCUUCUAGAUUAACAUGAGGAUCACCCAUGUAGAAGGCGUCAAUA | 16.1 nM | 18.9 nM | – | –
10 | UAUUCUAGAUAGGAUAUACUUUUUUUUUUUUUCGUAGAAGGAUCUACAUGAGGAUCACCCAUGUUUUCAGCAGU | 44.5 nM | 38.4 nM | – | –
11 | CCAUCAGCGAACGAUACGAAUGGACAUGAGGAUCACCCAUGUAGAAGGACAGGAGAAUAACGGCUGUAGGAUAUACAUUUAGUG | 40.3 nM | 31.2 nM | – | –
12 | GUCAGCUCGUGAGGAUAUACAUGUGCUGGAUACAGCACUAUUGAGUUCACAUGAGGAUCACCCAUGUAGAAGGCACGAGCUGAU | 15.1 nM | 28.1 nM | – | –
13 | AUAGCAACAUGAGGAUCACCCAUGUAGGAUAUCGCUAUUGUAAUCAUGAAACAUGAUUACAAUAGCGAGAAGGACAUAUGCUAG | 11.5 nM | 12.2 nM | – | –
14 | GCACUGGAUGUAGGAUAUCAGGACGAUAAGUCCUGAGAAGGACAUGAGGAUCACCCAUGUCUCAAAACCAGUGCAUAUAAUAUA | 13.2 nM | 19.1 nM | – | –
15 | CAUCCACAUGAGGAUCACCCAUGUGAGGAUAUGAUACUAUGUACUUCGGUACAUAGUAUCAGAAGGCACAGGUG | 120 nM | 37.4 nM | – | –
16 | AUUAUACAUGAGGAUCACCCAUGUAAUUAAUCUAGUAAGAUCUAGGAUAUCAGCUCGUUUAGAGCUGAGAAGGAGAUCACAUGU | – | – | 53.5 nM | 21 nM
17 | UUACUGUAAUAGAAGGGUAUUUGGGUAGUACAUGAGGAUCACCCAUGUUUUAUAGGAUAUGUUUAUAGUUUUUAAUCAAGUUUA | 85.1 nM | 62.3 nM | – | –
18 | CGCUACGUUUCGUAGCAGUGUCAUCGAGAAGGCCCUGACAUGAGGAUCACCCAUGUUGUUACAUGGGAGGAUAUCGAUGAUACA | – | – | 12.8 nM | 4.99 nM

Row | Sequence | apparent Kd [1] | apparent Kd [2] | apparent Kd [3] | apparent Kd [4]
19 | AUAUCUCUAUUAGUUCCAAUACGAACAUGAGGAUCACCCAUGUAGGAUAUGCUAGAAGUUGUGUUGCAGAAGGACAAGUACCUU | 11.8 nM | 11.1 nM | – | –
20 | GCCAUCGCAUGAGGAUAUGCUCCGGUUUCCGGAGCAGAAGGCGUGUCAUUAGACAUGAGGAUCACCCAUGUAGUUAAGAUGGCA | – | – | 489 nM | 21.3 nM
21 | UCAUACAUUCGAGGAUAUCGGUGAUAACUCUAACGAGAAGGCGAUUUAAAACAUAAUGCUGUAGACAUGAGGAUCACCCAUGUA | – | – | 416 nM | 146 nM
22 | GCGCUUAUACAGAAGGCCAGAGACAUGAGGAUCACCCAUGUUAGAUUGUGGAGGAUAUGUGUUUUAUUACAGAUAGUUGAGCGC | – | – | 20.5 nM | 6.53 nM
23 | UCCAACCCUGUGAGGAUAUCGUCCAUUUUUUGUUACGAGAAGGCACAUGAGGAUCACCCAUGUUUUUUAUUUUU | 21.9 nM | 134 nM | – | –
24 | GUUUAGUGAGGAUAUGUGGCGUAGAUCGAGCGCGGUCGGCUACAGAAGGCACAUGAGGAUCACCCAUGUUUCUC | 59.5 nM | 372 nM | – | –
25 | UUAUAAAAUAUAGGAUAUGGAAACAUGAGGAUCACCCAUGUAUGAUAAGAUAAAUUAUGAUAUAGCCAGAAGGAUACAAUUUUU | – | – | 37.3 nM | 35 nM
26 | GGAUAAUUGAUCCUUUUUUAUUACAUGAGGAUCACCCAUGUGCAGGAUAUCGAUUAUUAUAGUUUCGAGAAGGGCAAGAAUUGU | 73.4 nM | 276 nM | – | –
27 | AAGGGUUGUGAGGAUAUGGCUUACCAAUUGGUACCAGAAGGCGCUACAUGAGGAUCACCCAUGUGGGUCGUCCC | 51.8 nM | 82.9 nM | – | –
28 | UGCUGGUGACAGCAUCCAUCAAAACAUGAGGAUCACCCAUGUAGAAGGCUGUACGGUUACCGUACAGAGGAUAUACAAUGAUGG | 7.27 nM | 8.69 nM | – | –
29 | UGGAUGUAGGAGAAGGAGGACUUCAUGAGGAUCACCCAUGUGUUAGUACUUAGGAUAUUUGACAACAUGAGGAUCACCCAUGUG | – | – | 105 nM | 96.4 nM
30 | UAGAAGUCAGGAUAUCCAUGGCGGCACUUGCGUGGUGGCGUGGAGAAGGGACAUGAGGAUCACCCAUGUAAAGU | 53.3 nM | 48.5 nM | – | –
31 | UUGACGGCAGGAUAUACAUGAGGAUCACCCAUGUAAAUUUUUCGUUUAACUUGAAUGUGUAGAAGGGCCAAAAU | 19.4 nM | 18.8 nM | – | –
32 | GUAGUGUAUGUAGGAUAUGUGAAGCAAAGCUUCACAGAAGGACAUGAGGAUCACCCAUGUAUUGCAGUCUGCAAUCAGACUGCU | 43.4 nM | 152 nM | – | –
33 | UUGGACGUCGUAGGAUAUGUAGGAUAUUCCUACAUGAGGAUCACCCAUGUUCACAUGGAAGAAGGACAGAAGGACGAUGUCCAU | – | – | 502 nM | 5.8 nM
34 | UCGAUGCUAGGAUAUACUUAUAAAACCACUGUAGAGUCCUCACAUGAGGAUCACCCAUGUAGAAGGAGCAUCUA | 25.9 nM | 46.4 nM | – | –
35 | GGACGUCACAUGAACAUGAGGAUCACCCAUGUAACUAGACAUGAGGAUAUGGAUCCUAAUUGGAUCCAGAAGGCAUGGACGUCC | – | – | 199 nM | 32.1 nM
36 | CGCUCUAUAUAUUUGGCAAGAAUCAGAAGGCGUUACAUGAGGAUCACCCAUGUUUUGUAUAGUAACGAGGAUAUGAUAUGAGCG | 13.3 nM | 13.3 nM | – | –
